Test results from the array DNA melting data of Ke et al. (doi:10.1101/2024.01.08.574731).

Legend:
[1] = folding enthalpy; higher = less favourable; fluorescence melt of hairpins on a sequencing array, two-state fit; conditions: sodium 0.088 M
In short: (§1)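 Melting temperature and folding enthalpy were derived from bootstrapped two-state fits. The fitted temperatures were raised by 9.35 °C to agree with UV melts, and four replicates were combined by inverse variance. The underlying data were Cy3 fluorescence images of library hairpins, with annealed Cy3 and quencher oligos, on a sequenced MiSeq flow cell in 50 mM Na-HEPES pH 8.0, 25 mM NaCl, taken in 2.5 °C steps up to 60 °C, normalised to pre-quench Cy3 and to control constructs.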

[2] = melting temperature; fluorescence melt of hairpins on a sequencing array, two-state fit, raised by 9.35 °C to match UV melts; conditions: sodium 0.088 M
In short: as §1

| Sequence | folding enthalpy [1] [kcal/mol] | Tm [2] [°C] |
| --- | --- | --- |
| GTGAGAGGAAACTCTCAC (((((((....))))))) | -41.8 | 61.7 |
| GTGAGAGGAAACTCTTAC ((.((((....)))).)) | -30.9 | 38.2 |
| GTGAGCCGAAAGGCCAC (((.(((....)))))) | -18.7 | 64.7 |
| GTGAGCCGAAAGGCCCAC (((.(((....))).))) | -23.3 | 55.3 |
| GTGAGCGAAAGCTATCAC ((((((....)))..))) | -18.3 | 37.6 |
| GTGAGCGAAAGCTCTCAC ((((((....)))..))) | -10 | 40.6 |
| GTGAGCGAAAGCTGTCAC ((((((....)))..))) | -14.3 | 40.2 |
| GTGAGCGAAAGCTTACAC ((((((....)))..))) | -14 | 49 |
| GTGAGCGGAAACGCCCAC (((.(((....))).))) | -23.7 | 51.1 |
| GTGAGCGGAAACGCTTGC (..((((....))))..) | -16.2 | 43.8 |
| GTGAGGACGAAAGTCCAC (((..(((....)))))) | -13.9 | 47.9 |
| GTGAGGCGAAAGCCACAC (((.(((....))).))) | -26.5 | 59.6 |
| GTGAGGGCGAAAGCCCAC (((..(((....)))))) | -11.6 | 46.5 |
| GTGAGGGGAAACTCTCGC (.(((.(....).))).) | -24.9 | 37.2 |
| GTGAGTCGAAAGACCAC (((.(((....)))))) | -33.7 | 53 |
| GTGAGTGCGAAAGCACAC (((..(((....)))))) | -12.5 | 48.6 |
| GTGAGTGGAAACACTCAC (((((((....))))))) | -44 | 66.2 |
| GTGATAACGAAAGTTCAC (((..(((....)))))) | -15.1 | 37.5 |
| GTGATAGCGAAAGCTCAC (((..(((....)))))) | -18.9 | 44.9 |
| GTGATAGGAAACTGTCAC ((((.((....)).)))) | -36.5 | 45.7 |
| GTGATCCCGAAAGGGCAC (((..(((....)))))) | -14.4 | 39.9 |
| GTGATCCGAAAGGACAC (((.(((....)))))) | -22.5 | 50.7 |
| GTGATCGAAAGATAACAC ((((((....)))..))) | -23.6 | 34.5 |

| Sequence | folding enthalpy [1] [kcal/mol] | Tm [2] [°C] |
| --- | --- | --- |
| GTGATCGAAAGATCACAC ((((((....)))..))) | -14.1 | 67.3 |
| GTGATCGAAAGATCGCAC ((((((....)))..))) | -18.1 | 51.8 |
| GTGATCGAAAGATGCAC ((((((....))).))) | -19.6 | 38.7 |
| GTGATGCCGAAAGGCCAC (((..(((....)))))) | -13.5 | 41.6 |
| GTGATGCGAAAGCACAC (((.(((....)))))) | -25.8 | 53.5 |
| GTGATGGGAAACCATTGC (..((((....))))..) | -23.6 | 33.7 |
| GTGATTGGAAACAACCAC (((.(((....))).))) | -31.3 | 37.5 |
| GTGATTGGAAACAATCAC (((((((....))))))) | -46.9 | 58.3 |
| GTGATTGGAAACAATCGC (.(((((....))))).) | -40.7 | 49.1 |
| GTGATTGGAAACAATTGC (..((((....))))..) | -20.4 | 31.3 |
| GTGATTGGAAACGATCAC (((((.(....).))))) | -44.9 | 47.9 |
| GTGATTTCGAAAGAACAC (((..(((....)))))) | -22.9 | 31.3 |
| GTGCACGAAAGTGATCAC ((((((....)))..))) | -12.7 | 37.4 |
| GTGCACGAAAGTGTACAC ((((((....)))..))) | -17.1 | 51.8 |
| GTGCACGGAAACACGCAC ((((..(....)..)))) | -29.2 | 41.1 |
| GTGCACGGAAACGCGCAC ((((.((....)).)))) | -49 | 57.7 |
| GTGCACGGAAACGTACAC (((.(((....))).))) | -31.8 | 48.5 |
| GTGCAGACGAAAGTCCAC (((..(((....)))))) | -16.9 | 37.9 |
| GTGCAGCGAAAGCTCCAC (((.(((....))).))) | -21.8 | 44.7 |
| GTGCAGGGAAACCTACAC (((.(((....))).))) | -31.9 | 41.5 |
| GTGCATACGAAAGTACAC (((..(((....)))))) | -8.91 | 29.3 |
| GTGCATCGAAAGATCCAC (((.(((....))).))) | -28.2 | 38.1 |
| GTGCATGGAAACACGCAC ((((.((....)).)))) | -34.6 | 47.7 |

| Sequence | folding enthalpy [1] [kcal/mol] | Tm [2] [°C] |
| --- | --- | --- |
| GTGCATGGAAACATGCAC (((((((....))))))) | -33.8 | 68.6 |
| GTGCATGGAAACATGTGC (..((((....))))..) | -25 | 43 |
| GTGCCACGAAAGTGACAC (((.(((....))).))) | -40.9 | 56.5 |
| GTGCCAGCGAAAGCTCAC (((..(((....)))))) | -6.66 | 52.6 |
| GTGCCAGGAAACCAGCAC ((((..(....)..)))) | -28.8 | 41.5 |
| GTGCCAGGAAACTGGTGC (..((((....))))..) | -26.2 | 48 |
| GTGCCCCGAAAGGGCCAC (((.(((....))).))) | -13.4 | 51.3 |
| GTGCCCGAAAGGGACAC ((((((....))).))) | -25.5 | 58.7 |
| GTGCCCGAAAGGGCCAC ((((((....))).))) | -7.47 | 57.2 |
| GTGCCCGAAAGGGTACAC ((((((....)))..))) | -13.9 | 61.6 |
| GTGCCGCGAAAGCGCCAC (((.(((....))).))) | -18.2 | 53.8 |
| GTGCCGGGAAACCAGCAC ((((.((....)).)))) | -33.9 | 50.1 |
| GTGCCGGGAAACCGACAC (((.(((....))).))) | -33.5 | 52.9 |
| GTGCCGGGAAACTGGCAC (((((.(....).))))) | -37 | 66 |
| GTGCCTACGAAAGTACAC (((..(((....)))))) | -4.56 | 37.8 |
| GTGCCTCCGAAAGGACAC (((..(((....)))))) | -8.63 | 52.4 |
| GTGCCTCGAAAGAGTCAC (((.(((....))).))) | -29.5 | 50.4 |
| GTGCCTGGAAACGGGCAC (((((.(....).))))) | -36.8 | 65.5 |
| GTGCCTGGAAACGGGTAC ((.((.(....).)).)) | -18.6 | 44 |
| GTGCGACGAAAGTCCAC (((.(((....)))))) | -29.4 | 52 |
| GTGCGAGGAAACCCGCAC (((((.(....).))))) | -34.6 | 58.1 |
| GTGCGCCGAAAGGCCAC (((.(((....)))))) | -21.3 | 58.6 |
| GTGCGCCGAAAGGCCCAC (((.(((....))).))) | -24.4 | 48.5 |

| Sequence | folding enthalpy [1] [kcal/mol] | Tm [2] [°C] |
| --- | --- | --- |
| GTGCGCGAAAGCGAACAC ((((((....)))..))) | -12.6 | 58.5 |
| GTGCGCGAAAGCGACAC ((((((....))).))) | -16.9 | 63.8 |
| GTGCGCGGAAACGTGCAC ((((.((....)).)))) | -35.4 | 67.5 |
| GTGCGTACGAAAGTACAC (((..(((....)))))) | -10.5 | 54.1 |
| GTGCGTCGAAAGACACAC (((.(((....))).))) | -39 | 53.5 |
| GTGCGTCGAAAGACCAC (((.(((....)))))) | -29.6 | 56.2 |
| GTGCGTGCGAAAGCACAC (((..(((....)))))) | -9.15 | 63.5 |
| GTGCGTGGAAACGCGCAC (((((.(....).))))) | -23.7 | 65.6 |
| GTGCGTTCGAAAGAACAC (((..(((....)))))) | -11.7 | 54.1 |
| GTGCTACCGAAAGGTCAC (((..(((....)))))) | -15.5 | 37 |
| GTGCTAGGAAACCAGCAC (((((.(....).))))) | -37 | 49.9 |
| GTGCTCACGAAAGTGCAC (((..(((....)))))) | -19.9 | 48.3 |
| GTGCTGCGAAAGCACAC (((.(((....)))))) | -19.4 | 55.3 |
| GTGCTGCGAAAGCACCAC (((.(((....))).))) | -15 | 52.6 |
| GTGCTGGCGAAAGCCCAC (((..(((....)))))) | -10.3 | 49.3 |
| GTGCTGGGAAACTAGCGC (.(((.(....).))).) | -29.7 | 45.5 |
| GTGCTGGGAAACTGGCAC ((((..(....)..)))) | -26.2 | 49.7 |
| GTGCTTCGAAAGAAACAC (((.(((....))).))) | -36 | 45.6 |
| GTGCTTCGAAAGAACAC (((.(((....)))))) | -32.1 | 42.8 |
| GTGCTTGGAAACAAACAC (((.(((....))).))) | -28.9 | 39.1 |
| GTGCTTGGAAACAAGTGC (..((((....))))..) | -21 | 43 |
| GTGCTTGGAAACGAGTAC ((.((.(....).)).)) | -19.3 | 35 |
